Hits are enriched below; roughly 1.5% of the tested compounds scored in any of these assays.
Hck-Nef inh = inhibitors of Nef-activated human Hck kinase, primary screen, biochemical, Z-Lyte FRET, 384-well, Hck-YEEI; Tyrosine-protein kinase HCK (Homo sapiens), P08631; Recombinant Hck-YEEI plus Nef, Z-Lyte FRET kinase assay; inhibition, % at 20 µM; hit rate 0.68% among 220,000; AID 463187, 2010;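 active means Hck-Nef kinase inhibition above about 50%, limit read from the data; inactive means inhibition below that limit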;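 further: 0% = DMSO with Hck plus Nef and 100% = Hck alone without Nef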
Target sequence (P08631 whole entry, looked up): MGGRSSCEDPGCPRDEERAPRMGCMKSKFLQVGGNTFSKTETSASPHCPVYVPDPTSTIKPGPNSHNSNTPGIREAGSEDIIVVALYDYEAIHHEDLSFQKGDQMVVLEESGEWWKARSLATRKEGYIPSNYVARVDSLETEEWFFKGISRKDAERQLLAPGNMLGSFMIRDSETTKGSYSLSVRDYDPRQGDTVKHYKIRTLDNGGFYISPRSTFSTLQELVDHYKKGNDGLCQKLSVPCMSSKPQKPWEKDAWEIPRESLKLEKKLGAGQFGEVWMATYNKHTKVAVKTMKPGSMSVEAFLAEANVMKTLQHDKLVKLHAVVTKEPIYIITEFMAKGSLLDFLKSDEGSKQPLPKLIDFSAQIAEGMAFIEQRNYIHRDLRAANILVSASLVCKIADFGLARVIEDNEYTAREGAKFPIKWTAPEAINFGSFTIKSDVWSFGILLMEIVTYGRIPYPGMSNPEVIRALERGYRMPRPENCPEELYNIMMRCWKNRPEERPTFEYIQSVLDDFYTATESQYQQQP
Runt-CBFb FRET = inhibitors of RUNX1 Runt–CBFb binding, primary screen, biochemical, FRET, Cerulean-Runt, Venus-CBFb, uHTS; AID 1496, 2009; inhibition, % at 20 µM; Cerulean-Runt/Venus-CBFb FRET ratio 530/480, 1 h; Runt-related transcription factor 1 (Homo sapiens) + Core-binding factor subunit beta …; hit rate 0.46% among 220,000;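 active means inhibition over about 50% at 20 µM in the single-dose screen, limit read from the data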;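 further: 0% = DMSO wells and 100% = excess unlabeled CBFb competitor control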
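Reagent – Venus-CBFb binding partner, 100 nM · Assay system – Cerulean-tagged RUNX1 Runt domain (FRET donor) fusion protein · Input – 100 nM per protein · Incubation – two 1 h room-temperature incubations shielded from light · Measured by – FRET fluorescence · Medium – Tris buffer pH 7.5 with salts and BSA · Benchmarks – unlabeled CBFb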
RanGTP-Imp inh = inhibitors of RanGTP-importin-beta interaction, primary screen, biochemical, FRET, CFP-Ran, YFP-importin-beta, homogeneous | cell-free CFP-Ran/YFP-importin-beta FRET ratio | inhibition, % (concentration not given with the values) | hit rate 1.1% among 300,000 | AID 2216, 2009;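 active means more than half of the replicate wells show a fall in the fluorescence ratio signal beyond about 16%, limit read from the data, passing the limit was not always enough; inconclusive means exactly half of the replicate wells pass the set limit; inactive means fewer than half of replicates pass the limit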;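 further: 0% = DMSO wells and 100% = Ran loaded with GDP instead of GTP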
Runt-SMMHC FRET = inhibitors of RUNX1 Runt–CBFb-SMMHC binding, primary screen, biochemical, FRET, Cerulean-Runt, Venus-CBFb-SMMHC, uHTS; Runt-related transcription factor 1 (Homo sapiens) + Core-binding factor subunit beta …; inhibition, % at 20 µM; Cerulean-Runt/Venus-CBFb-SMMHC FRET ratio 530/480, 1 h; hit rate 0.74% among 220,000;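 active means mean inhibition across duplicate retests at 20 µM reaching about 50%, limit read from the data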;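 further: 0% = DMSO wells and 100% = wells with excess untagged CBFb-SMMHC; inhibitors lower the FRET ratio by blocking Runt binding to CBFb-SMMHC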
CaV13 FRET inh = Primary screen for inhibitors of IQ motif and Ca2+-dependent inactivation inhibitor domain binding in CACNA1D, Förster resonance energy transfer in living cells, …; HEK cells, CFP/YFP FRET ICDI-IQ, plate reader, 10 min; percent FRET-ratio fall versus neutral wells; inhibition, % at 12.3 µM; hit rate 0.098% among 340,000;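 active means mean replicate inhibition of at least 30% and at least 1% of replicates passing that level; inconclusive means only one of the two criteria is met; inactive means neither criterion is met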;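 further: 0% = median of the neutral control wells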
An asterisk follows results filed as active; ? = inconclusive; . = no result given; + = active, no number.

SMILES	Hck-Nef inh	Runt-CBFb FRET	RanGTP-Imp inh	Runt-SMMHC FRET	CaV13 FRET inh
Clc1cccc(/C=N/Nc2nnc(Cl)c3ccccc23)c1	-0.5	-2.5	34.2*	3.1	-7.4
CCN1CCc2c(sc(NC(=O)C3COc4ccccc4O3)c2C(N)=O)C1 (stereo unspecified)	.	.	152.6*	.	1.5
CCN1C=C(C(=O)OC)C(c2cccc(OC)c2OC)C(C(=O)OC)=C1	84.7*	20.9	125.9*	85.9*	+
CCc1c(C)c2cc(Cl)c(O)c(CN(C)C)c2oc1=O	122.8*	92.4*	39.5*	91.6*	-4.8
Cc1nnc(SCC(=O)Nc2ccc(F)cc2)n(N)c1=O	.	.	4.5	.	-2.3
CCOC(=O)c1cc2ccc3ccccc3c2oc1=O	.	.	72.7*	.	2.0
O=C1CC(c2ccco2)CC(O)=C1C=NCC1NCCc2ccccc21 (stereo unspecified)	1.2	1.1	-3.0	-10.0	-5.9
O=C1OC(c2ccc(Br)cc2)=N/C1=C\c1ccco1	7.4	1.7	4.3	-1.2	-5.3
COc1ccc2[nH]c3c(=O)n(/N=C/c4ccc(OC)c(CN5CCCC5)c4)c(C)nc3c2c1	-8.8	1.1	2.0	2.0	-12.8
COc1ccccc1Oc1coc2c(CN3CCN(C)CC3)c(O)ccc2c1=O	2.6	1.3	0.1	2.8	-7.5
COc1ccc(C(=O)OCC(=O)N2C(C)CCCC2C)cc1[N+](=O)[O-] (stereo unspecified)	-4.0	-0.5	-0.6	-1.0	-4.6
COc1ccc(CCn2c(=N)c(C(=O)NC3CCCC3)cc3c(=O)n4ccccc4nc32)cc1OC	.	.	3.3	.	-22.1
O=C(O)c1cccc(CSc2nnc(-c3cccnc3)o2)c1	.	.	6.3	.	-0.8
COc1ccccc1N1CCN(C(=O)c2ccc(CN3CCc4ccccc4C3)cc2)CC1	-15.7	-3.8	?	-3.0	-5.2
CCN1CCN(Cc2ccc(NC(=O)c3ccc(C)c(NC(=O)N4CCNC4=O)c3)cc2C(F)(F)F)CC1	28.1	0.7	-0.8	2.9	-10.1
Cc1cccn2c(=O)c3cc(C(=O)N4CCCc5ccccc54)n(C)c3nc12	13.1	.	.	.	.
Clc1ccc(/C=N/Nc2nnc(-c3ncc[nH]3)c3ccccc23)cc1	-0.2	-6.3	-2.4	-4.7	-4.1
Cc1ccc(-c2noc(CN3CCC(C(N)=O)CC3)n2)cc1	3.1	-0.8	-1.5	2.6	-3.5
Cc1cccn2c(=O)c3cc(C(=O)NCCC4=CCCCC4)n(C)c3nc12	.	.	-2.1	.	-1.8
CCOC(=O)C1=C(C)NC(=O)NC1c1ccc(N(C)C)cc1 (stereo unspecified)	2.0	0.7	-0.2	3.1	-6.8
Cc1ccc(N2CC(NS(=O)(=O)c3cccnc3)CC2=O)cc1C (stereo unspecified)	.	.	32.5*	.	-6.3
O=C(NCc1cc(C(F)(F)F)ccc1Cl)c1cccc2c1C(=O)c1ccc(Cl)cc1S2(=O)=O	.	.	.	.	35.6*
Cc1ccc(C(=O)CSc2ncnc3ccccc23)o1	-1.7	40.2	.	77.5*	-2.2
c1ccc2nc(N3CCN(Cc4ccc5c(c4)OCO5)CC3)cnc2c1	-9.8	0.4	1.6	-0.7	-6.3
CN1CCc2c(sc(NC(=O)C3CCCCC3)c2C(N)=O)C1	.	.	147.2*	.	+
SMILES	Hck-Nef inh	Runt-CBFb FRET	RanGTP-Imp inh	Runt-SMMHC FRET	CaV13 FRET inh
Cc1ccc(CNC(=O)c2cc3c(=O)n4ccccc4nc3n(CC3CCCO3)c2=N)cc1 (stereo unspecified)	38.5	18.4	-9.7	62.6*	.
COc1cccc(NC(=O)Nc2c(C)n(C)n(-c3ccccc3)c2=O)c1	-22.8	2.1	114.9*	-3.3	-4.8
CCCOc1c(Br)cc(C2C3=C(CCCC3=O)N(C)C3=C2C(=O)CCC3)cc1OC	54.2*	-1.9	106.9*	79.2*	+
COc1ccccc1N1CCN(C(=O)c2ccncc2)CC1	2.0	-0.6	2.6	2.8	-5.1
CNc1cccc(-c2ccc(C(C)=O)s2)n1	.	.	.	.	-7.0
Cc1cccc(OCC(=O)Nc2cc(NC(=O)COc3cccc(C)c3)cc(C(=O)O)c2)c1	.	.	4.6	.	-5.6
CC(=O)N/C(=C/c1ccc2c(c1)OCO2)C(=O)N1CCOCC1	.	.	-7.4	.	-4.5
Cc1ccc(C)c(S(=O)(=O)c2c(N)n(/N=C/c3ccco3)c3nc4ccccc4nc23)c1	3.1	41.9	4.5	67.0*	-10.0
CN1/C(=C/C(=O)c2ccc(Cl)cc2)Sc2cc3c(cc21)OCO3	8.5	-56.3	36.1*	-78.6	-7.7
CCOC(=O)C1CCCN(C(=S)NC(=O)/C=C/c2ccc(F)cc2)C1 (stereo unspecified)	.	.	2.2	.	-5.8
O=C(O)/C=C/c1coc2ccccc2c1=O	0.4	1.6	35.4*	2.7	-14.5
CCn1nc(NC(=O)c2cccnc2)c2cc3ccccc3nc21	8.3	5.4	18.7*	8.5	-4.2
O=c1oc2cc(O)ccc2cc1-c1nc2c(s1)CCc1ccccc1-2	-9.6	4.2	.	82.6*	-11.4
Clc1ccc(N2N=C(c3cccs3)CC2c2ccco2)cc1 (stereo unspecified)	22.3	.	9.7	90.8*	8.1
Cc1ccc2[nH]c3c(c2c1)CN(C(=O)CN1CCN(C(=O)c2ccco2)CC1)CC3	-23.2	-45.7	-42.8	-33.0	-150.2
O=C(N/N=C/C=N/NC(=O)c1ccco1)c1ccco1	.	.	-3.3	.	.
C[C@H](CO)N1C[C@H](C)[C@H](CN(C)C(=O)Nc2cccc3ccccc23)Oc2c(NC(=O)c3ccc(-c4nccs4)cc3)cccc2C1=O	.	.	.	.	-3.4
O=c1oc2cc(O)ccc2cc1-c1ccccc1	.	.	139.8*	.	-0.2
O=C(/C=C/c1ccc(O)c(O)c1)O[C@H](Cc1ccc(O)c(O)c1)C(=O)O	51.8*	42.2	12.1	20.9	.
CCCCN1C(=O)C2ON(c3ccccc3C)C(c3ccco3)C2C1=O (stereo unspecified)	-2.8	-2.3	4.7	0.7	-8.8
CCOc1ccc2nc(NCCNC(=O)c3cc(OC)c(OC)c(OC)c3)c(C#N)cc2c1	.	.	112.5*	.	-19.2

Screening results from PubChem BioAssay.
